High-throughput results deposited in PubChem BioAssay by several laboratories.
Rows were chosen to be rich in hits. Some 5.2% of all compounds tested hit in one or more screens of this group.
core dimer inh: blocks dimerization of HCV core protein | TR-FRET GST/Flag-core106 dimerization, 1536-well | inhibition, % at 5 µM | 300,000 tested, 0.33% active | AID 1899;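 active = inhibition above the mean of all tested compounds plus 3 SD, set per screening campaign, cut at about 45% in these data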
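Material: GST/Flag-tagged HCV core106 proteins. Incubation: 4 h, 22.5 °C incubation. Read-out basis: inhibition (%) from 671 over 617 nm ratio. Measured by: TR-FRET, excitation 340 nm, emission 617 and 671 nm.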
NS3 helicase inh: inhibitors of Hepatitis C virus NS3 helicase. NS3 helicase DNA unwinding, Cy5 molecular beacon fluorescence. inhibition, % at 10.9 µM. 290,000 tested, 0.56% active. AID 1800;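 active = inhibition above the mean of all tested compounds plus 3 SD, set per campaign, cut at about 35% in these data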;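 note: 0% = DMSO wells and 100% = thioflavine S control wells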
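Control set: DMSO versus 110 µM thioflavine S; Material: NS3 helicase fragment of HCV; Measured by: Cy5 fluorescence at 0 and 60 min, beacon hairpin quenching; Read-out basis: percent inhibition from t60/t0 fluorescence ratio; Times: reaction time 60 min, 25 °C; Repeats: single replicate; Compound dosing: single dose, 10.9 µM nominal final, DMSO 0.8% final.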
ZTA DNA inh: counter-screen for EBNA-1 inhibitors: inhibitors of Epstein-Barr virus ZTA | ZTA-DNA binding, fluorescence polarization | inhibition, % at 11 µM | 320,000 tested, 0.15% active | AID 2234; in the data active = inhibition above about 33%
Target sequence (P03206 whole entry, looked up): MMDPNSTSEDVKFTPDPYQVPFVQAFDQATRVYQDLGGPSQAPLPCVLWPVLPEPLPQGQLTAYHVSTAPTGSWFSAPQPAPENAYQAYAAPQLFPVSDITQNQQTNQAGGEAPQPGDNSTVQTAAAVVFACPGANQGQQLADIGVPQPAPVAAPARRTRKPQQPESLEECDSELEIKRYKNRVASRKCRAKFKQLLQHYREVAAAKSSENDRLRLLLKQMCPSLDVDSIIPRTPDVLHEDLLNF
ALR inh: human ALR oxidase inhibition via reduced H2O2 | P55789 | purified ALR, DTT oxidation, H2O2 HRP-luminol luminescence | inhibition, % (no concentration beside the values) | 290,000 tested, 3.8% active | AID 485317;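 active = mean replicate inhibition above about 79%, with every replicate also reaching it, limit read from the data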
Target sequence (P55789 whole entry, looked up): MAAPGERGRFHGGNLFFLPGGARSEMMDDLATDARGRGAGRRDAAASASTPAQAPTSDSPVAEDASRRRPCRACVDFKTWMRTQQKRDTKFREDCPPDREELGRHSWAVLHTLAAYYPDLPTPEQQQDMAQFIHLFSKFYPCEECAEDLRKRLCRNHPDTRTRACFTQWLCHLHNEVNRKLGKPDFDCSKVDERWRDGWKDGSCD
PfM18AAP inh-1: PfM18AAP enzyme inhibition; recombinant PfM18AAP, H-Glu-NHMec fluorogenic cleavage; inhibition, % at 7.35 µM; 290,000 tested, 1.2% active; AID 1822;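 active = inhibition above the campaign mean inhibition over all tested compounds plus 3 SD, cut at about 28% in these data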;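 note: 0% = plate median of test compound wells and 100% = 2 mM ZnCl2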
EBNA-1 inh: blocks EBNA-1 binding to DNA; EBNA-1 DNA binding, fluorescence polarization; inhibition, % at 14.8 µM; 300,000 tested, 0.34% active; in the data active = inhibition above about 28%
PfM18AAP inh-2: confirmation of Plasmodium falciparum M18 aspartyl aminopeptidase inhibitors | inhibition, % at 7.35 µM | 2,400 tested, 28% active | recombinant PfM18AAP, H-Glu-NHMec fluorogenic cleavage | shares compounds with PfM18AAP inh-1;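 active = mean inhibition over replicate wells above the hit cutoff set for the earlier primary screen, cut at about 29% in these data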;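 note: 0% = median of test compound wells and 100% = 2 mM ZnCl2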
CTSL1 counter: Cathepsin L (human) inhibition, confirmation. shares compounds with PfM18AAP inh-1. purified cathepsin L1, Z-Leu-Arg-MCA fluorescence. inhibition, % at 5.96 µM. 2,400 tested, under 10 active;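 active = average inhibition across replicates above the hit cutoff set in the earlier primary screen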;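 note: 0% = median of test compound wells and 100% = Z-Phe-Ala-diazomethylketone 1 µM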
* = called active by the depositor; x = no result shown.

SMILES | core dimer inh | NS3 helicase inh | ZTA DNA inh | ALR inh | PfM18AAP inh-1 | EBNA-1 inh | PfM18AAP inh-2 | CTSL1 counter
COc1ccccc1CNC(=O)N1CCN(c2ccccc2C)CC1 | 1 | -5 | -7 | -1 | -4 | -16 | x | x
Cc1cccc(C(=O)NC(=S)NNC(=O)Cc2ccccc2)c1 | 0 | 3 | 5 | x | 38* | 3 | -40 | 3
CCOC(=O)c1c(NC(=O)OC)sc(C(=O)N(CC)CC)c1C | 0 | 2 | -8 | 2 | 33* | -2 | -1 | -6
Cc1cccc(C2Nc3cccc4cccc(c34)N2)c1 | -16 | 12 | -10 | -7 | 33* | -7 | -5 | 1
O=C(COc1ccc(Cl)cc1)Nc1nc(-c2ccncc2)cs1 | 3 | 15 | 8 | -6 | 35* | 12 | -28 | 4
Cc1[nH]n(-c2ccc(F)cc2)c(=O)c1/C=N/c1sc2c(c1C#N)CCCC2 | -2 | 21 | -10 | -5 | 34* | 2 | -56 | 3
O=[N+]([O-])c1ccc2c(c1)nc(CO)n2Cc1ccccc1 | -5 | -3 | -11 | 3 | -3 | -13 | x | x
CCC(C)NC(=O)c1ccc(CSCc2cccc(F)c2)o1 (centres undefined) | 2 | 7 | -4 | 2 | 4 | -1 | x | x
CCOc1ccc(CCNC(=O)c2cc3c(s2)CS(=O)(=O)C3)cc1OCC | 1 | -6 | -7 | -7 | 0 | 0 | x | x
Cc1ccc(CNC(=O)COc2ccc(C)nc2[N+](=O)[O-])cc1 | -3 | 18 | -12 | x | 3 | 1 | x | x
CCC[n+]1c2ccccc2cc2ccccc21 | -8 | 19 | -11 | 41 | 47* | -11 | 17 | 3
CCN(CC)CCN1C(=O)C(=O)/C(=C(/O)c2ccc(S(=O)(=O)N3CCOCC3)cc2)C1c1ccc(C(C)C)cc1 (centres undefined) | -2 | 14 | -2 | 3 | 4 | -8 | x | x
CCC(C)c1ccc(O)c(N)c1 (centres undefined) | 0 | 30 | 3 | -6 | 64* | 10 | 69* | 3
Cc1ccc(-c2nc(CCNC(=O)c3ccco3)cs2)cc1 | 0 | x | -3 | x | x | -9 | x | x
COc1ccc(N2CC(C(=O)Nc3cccnc3)CC2=O)cc1 (centres undefined) | 1 | -1 | -5 | -4 | -5 | -2 | x | x
COc1cccc(C(C2C(=O)CC(C)(C)CC2=O)C2C(=O)CC(C)(C)CC2=O)c1 | 5 | -1 | 0 | x | -13 | 5 | x | x
Cn1c(=O)n(Cc2ccccc2Cl)c(=O)c2c1[nH]c(=S)n2C | 5 | -11 | -4 | 43 | 36* | -4 | -14 | -5
COc1ccc(S(=O)(=O)N2CCOCC2)cc1NC(=O)CSc1nnc(N)s1 | -2 | x | 1 | -4 | x | 6 | x | x
Clc1ccccc1OCCn1nnc2ccccc21 | 5 | 20 | 5 | -12 | 0 | 6 | x | x
COc1ccc(CCNCc2cc(C)n(-c3ccc(OC)cc3)c2C)cc1 | -3 | -41 | -8 | x | 42* | -27 | -10 | -3
NC(=O)c1ccc(-n2nnnc2SCC(=O)c2ccc(O)c(O)c2)cc1 | 0 | 11 | 0 | 96* | 51* | -13 | 29* | -1
COC(=O)c1ccc(NC(=O)CCS(=O)(=O)c2ccc(Br)cc2)cc1 | -17 | 2 | 4 | -5 | -7 | 4 | x | x
CCOC(=O)N1CCC(NC(=O)c2cc(S(=O)(=O)N3CCOCC3)ccc2F)CC1 | -2 | 0 | 0 | 2 | -10 | -7 | x | x
Cc1nc2ccccn2c1C(=O)N/N=C/c1ccccc1[N+](=O)[O-] | -6 | 8 | 1 | -15 | -2 | 9 | x | x
CC(C)[C@H](NC(=O)c1ccco1)C(=O)OCC(=O)c1ccc(Br)s1 | x | x | x | 2 | x | x | x | x
SMILES | core dimer inh | NS3 helicase inh | ZTA DNA inh | ALR inh | PfM18AAP inh-1 | EBNA-1 inh | PfM18AAP inh-2 | CTSL1 counter
COC(=O)c1ccc(Cn2cnc3c(cnn3-c3ccc(F)cc3)c2=O)o1 | 5 | 5 | -3 | 10 | -11 | 0 | x | x
Nc1c(C(=O)c2ccccc2)sc2nsc(SCCN3CCCC3)c12 | 1 | -16 | -4 | 31 | 35* | -15 | -30 | -4
CC(CC(=O)O)Nc1ccccc1O (centres undefined) | -2 | 13 | 8 | 54 | 38* | 9 | 8 | -1
O=C(COc1ccc(Br)cc1Cl)Nn1cnnc1 | -3 | -8 | 7 | -2 | 43* | 3 | 42* | -2
NS(=O)(=O)c1ccc(NC(=S)NC2CC2)cc1 | -2 | 3 | -5 | x | 32* | 3 | -2 | -1
COc1ccc(CNc2n[nH]c(NCc3ccc(OC)c(OC)c3)n2)cc1OC | -5 | 2 | -8 | 2 | 47* | 9 | 2 | -5
Cc1cc(C)nc(OC(C(=O)O)C(OCCc2ccccc2)(c2ccc(F)cc2)c2ccc(F)cc2)n1 (centres undefined) | 14 | 32 | 13 | -43 | 4 | 19 | x | x
Cc1ccc(-n2c(-c3ccco3)n[nH]c2=S)cc1 | -2 | 4 | 2 | 88* | 32* | -6 | -5 | -5
O=C(Cc1nnc(NC(=O)c2ccccc2)s1)N/N=C\c1ccc(O)c(O)c1 | -4 | 12 | -3 | 63 | 57* | 10 | 38* | 0
Cc1ccc(-n2c(Cn3ncc4ccccc4c3=O)n[nH]c2=S)cc1 | -2 | 6 | 14 | 28 | 23 | 2 | x | x
COc1ccc(C2C(C(=O)O)CCC(=O)N2c2ccc(C)cc2)cc1OC (centres undefined) | -3 | 9 | -8 | -3 | 0 | 9 | x | x
C=CCc1c(C)nc(SCc2nc3ccccc3c(=O)[nH]2)[nH]c1=O | 1 | 1 | 5 | 7 | 13 | -2 | x | x
COC(=O)c1cn(NC(=O)Cc2ccc(Cl)cc2)c(=O)c2ccccc12 | 4 | -1 | 10 | 2 | 4 | 7 | x | x
COc1cc(/C=N/NC(=S)NC2CC3CC2C2C=CCC32)ccc1O (centres undefined) | 2 | -16 | -4 | 34 | 4 | -2 | x | x
CC(C)Oc1ccc(-c2nn(-c3ccccc3)cc2/C=c2\sc3ncnn3c2=O)cc1 | -1 | -3 | -13 | 39 | 58* | -8 | -17 | 3
Fc1ccc(N=c2ssnc2Cl)c(F)c1 | 8 | 5 | 0 | -5 | 32* | 0 | -46 | -1
O=[N+]([O-])c1ccc(CN2CCCCCC2)cc1 | -2 | -2 | 9 | -6 | 2 | -6 | x | x
COc1cccc(CNC(=O)CCCCCn2c(=S)[nH]c3ccc(N4CCOCC4)cc3c2=O)c1 | -13 | 7 | -1 | x | -3 | 12 | x | x
CCOc1ccc2c(c1)C(C)=CC(C)(C)N2S(=O)(=O)c1ccc(F)cc1 | 6 | -1 | -9 | -1 | 5 | 8 | x | x
Cn1ccc(-c2ccccc2)n1 | -3 | 9 | 9 | -5 | -5 | -6 | x | x
O=C(CN1C(=O)CCC1=O)Nc1nc(-c2ccccn2)cs1 | -7 | 3 | 10 | -22 | -2 | 0 | x | x
